According to ChEMBL document CHEMBL1641579, “Synthesis and biological evaluation of 7-substituted-1-(3-bromophenylamino)isoquinoline-4-carbonitriles as inhibitors of myosin light chain kinase and epidermal growth factor receptor” (Bioorg Med Chem, 2011):

Legend:
Assay type in all cases: functional
NCI-H1770 = test: Growth inhibition of human NCI-H1770 cells assessed as ATP level after 96 hrs by CellTiter-Glo assay; conditions: NCI-H1770, 96 h
Method in brief: (§1)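 NSCLC lines maintained as in earlier work and authenticated by mutational analysis and SNP arrays. Cells were plated in 384-well format and allowed 24 h before compound addition as 10 threefold serial dilutions (DMSO stocks). After 96 h, viability was read as cellular ATP by CellTiter-Glo. GI50 was fitted with an R package.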

NCI-H1993 = test: Growth inhibition of human NCI-H1993 cells assessed as ATP level after 96 hrs by CellTiter-Glo assay; conditions: NCI-H1993, 96 h
[1] = Growth inhibition of human HCC4006 cells assessed as ATP level after 96 hrs by CellTiter-Glo assay; conditions: HCC4006, 96 h; method in brief: as §1
A-427 = test: Growth inhibition of human A427 cells assessed as ATP level after 96 hrs by CellTiter-Glo assay; conditions: A-427, 96 h; method in brief: as §1
Calu-1 = test: Growth inhibition of human Calu1 cells assessed as ATP level after 96 hrs by CellTiter-Glo assay; conditions: Calu-1, 96 h; method in brief: as §1
[2] = Growth inhibition of human HCC364 cells assessed as ATP level after 96 hrs by CellTiter-Glo assay; conditions: HCC364, 96 h; method in brief: as §1

GI50 (NCI-H1770): 9.02 µM | GI50 (NCI-H1993): 12.9 µM | GI50 (Calu-1): 19.7 µM
Structure (SMILES): CN(C)C/C=C/C(=O)Nc1ccc2c(C#N)cnc(Nc3cccc(Br)c3)c2c1
GI50 [1]: 13.3 µM | GI50 (A-427): 15.8 µM | GI50 [2]: 21.9 µM
